Most compounds without a hit are left out; they make up all but 2% or so of the library.
EBV LMP1 NFkB: inhibitors of Epstein-Barr LMP1-induced NF-kappaB reporter; LMP1-induced NF-kappaB luciferase reporter cells, luminescence; inhibition, % at 12.5 µM; 350,000 compounds, 0.69% hits; AID 504558; in the data active = inhibition above about 41%; inconclusive = no clear call, values can overlap the other calls
TROY NFkB inh: TROY signaling inhibition; Q293 LMP1-TROYcd NF-kB luciferase reporter, 4 h; inhibition, % at 10 µM; 360,000 compounds, 0.98% hits; AID 1347056;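 active = compounds whose plate-normalised and pattern-corrected inhibition of the luciferase reporter signal at the single screening dose is 50% or more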
NR2E3 ag-1: agonists of human NR2E3 nuclear receptor; Q9Y5X4; CHO-S Gal4-NCOR/VP16-NR2E3 two-hybrid, luciferase; inhibition of corepressor binding, % at 3.98 µM; 360,000 compounds, 0.35% hits; AID 602229;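 active = inhibition above the mean of all tested compounds plus 3 SD, cut at about 70% in these data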;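 note: higher means lower luciferase signal from less NR2E3 corepressor binding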
Target sequence (Q9Y5X4 whole entry, looked up, the tested form may be a part): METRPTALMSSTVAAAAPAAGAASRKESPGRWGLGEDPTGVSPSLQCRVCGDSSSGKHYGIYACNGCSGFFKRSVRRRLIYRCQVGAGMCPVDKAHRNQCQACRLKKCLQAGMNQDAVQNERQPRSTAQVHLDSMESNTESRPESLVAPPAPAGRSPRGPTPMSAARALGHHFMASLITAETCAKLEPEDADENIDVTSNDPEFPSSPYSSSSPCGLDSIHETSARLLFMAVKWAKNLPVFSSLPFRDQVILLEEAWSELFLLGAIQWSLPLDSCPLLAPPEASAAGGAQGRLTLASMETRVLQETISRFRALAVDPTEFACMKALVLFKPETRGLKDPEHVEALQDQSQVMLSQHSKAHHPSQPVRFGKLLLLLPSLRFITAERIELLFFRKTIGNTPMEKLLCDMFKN
HIF activator: HIF pathway transcriptional activation; activation, % at 7.5 µM (by protocol); U2OS HRE-luciferase reporter, luminescence; normalized: DMSO 0%, desferrioxamine 100%; 300,000 compounds, 0.32% hits;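 active = mean activation of at least 10% of the iron chelator positive control signal, with at least half of replicates also reaching 10%; inconclusive = mean and replicate majority disagree about reaching 10%; inactive = mean and most replicates under 10%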
NR2E3 ag-2: NR2E3 (human) agonism | Q9Y5X4 | GST-NR2E3/biotin-RetCOR TR-FRET, 1536-well | inhibition of corepressor binding, % at 4.78 µM | 320,000 compounds, 0.12% hits | AID 2300;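 active = percent inhibition above the cutoff of mean plus 3 SD of all tested compounds, set per screening campaign, cut at about 20% in these data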
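Material: NR2E3–RetCOR corepressor complex | Quantity: 1.35 nM GST-tagged NR2E3 final | Schedule: 5 h at 4 °C | Replication: Singlicate compound wells | Reagent: RetCOR corepressor, biotinylated, 7 nM | Controls: Biotin wells as high control, 0.6% DMSO wells as low control | Signal: TR-FRET, Eu(K)-anti-GST donor, streptavidin-D2 acceptor, ex 340, em 617/671 nm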
NR2E3 ag conf: NR2E3 agonism confirmed in two-hybrid assay. shares compounds with NR2E3 ag-1. CHO-S mammalian two-hybrid NR2E3-NCOR, luciferase luminescence. inhibition, % at 3.98 µM. 2,300 compounds, 51% hits. AID 624378;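 active = average inhibition above a cutoff equal to the mean inhibition of all tested compounds plus one SD, cut at about 70% in these data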
VP16 counter: GAL4-VP16 reporter inhibition in NR2E3 agonist counterscreen | shares compounds with NR2E3 ag-1 | CHO-S GAL4-VP16 luciferase reporter, luminescence | inhibition, % at 3.98 µM | 2,300 compounds, 29% hits | AID 624379;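 active = mean inhibition above a cutoff equal to the average over all tested compounds plus one standard deviation, cut at about 70% in these data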;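 note: luciferase from a UAS reporter driven by GAL4-VP16 transactivation; higher means less reporter light so more repression of VP16 activity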
Large screens that a line does not name were inactive (follow-up assays come after a bar, where shown).

COc1cccc(CNC(=O)c2cccs2)c1	none
Nc1nc2ccc(Cl)cc2cc1C(=O)NCCc1c[nH]c2ccccc12	NR2E3 ag-1 93 (no result: EBV LMP1 NFkB, HIF activator, NR2E3 ag-2) | NR2E3 ag conf 94 | VP16 counter 83
Cc1cc(C)cc(N=c2c([N+](=O)[O-])nn(-c3ccc4c(c3)OCCO4)n2O)c1	none | NR2E3 ag conf inactive | VP16 counter inactive
COc1cc(NS(=O)(=O)c2ccc(-n3cccn3)cc2)cc(OC)c1	none (no result: HIF activator, NR2E3 ag-2) | NR2E3 ag conf inactive | VP16 counter inactive
CC(=NNc1ccc([N+](=O)[O-])cn1)c1ccc(N)cc1	none (no result: HIF activator, NR2E3 ag-2)
O=C(Nc1ccc(Cc2ccncc2)cc1)c1ccc(S(=O)(=O)N2CCOCC2)cc1	none | NR2E3 ag conf inactive | VP16 counter inactive
Cc1ccc(NC(=S)/C(C#N)=C2/Nc3ccccc3S2)cc1	NR2E3 ag-1 93 (no result: HIF activator, NR2E3 ag-2) | NR2E3 ag conf 99 | VP16 counter inactive
Cc1nc2ccc(NS(=O)(=O)c3ccc(F)c(F)c3)cc2s1	none (no result: HIF activator) | NR2E3 ag conf inactive | VP16 counter inactive
CC(C)CC1NC(=O)N(CC(=O)Nc2cc(F)ccc2F)C1=O (stereo not drawn)	none (no result: HIF activator)
S=C(Nc1ccccc1)Nc1ccc2cn[nH]c2c1	none
CNc1snc(C)c1C(=O)OCC(=O)c1ccc(OC)c(F)c1	none (no result: HIF activator) | NR2E3 ag conf inactive | VP16 counter inactive
c1ccc2[nH]c(CSc3nnc(-c4ccncc4)o3)nc2c1	NR2E3 ag-1 70 (no result: TROY NFkB inh) | NR2E3 ag conf inactive | VP16 counter inactive
CC(=O)Nc1ccccc1NC(=O)c1ccc2c(c1)OCO2	none (no result: HIF activator, NR2E3 ag-2)
N#C/C(=N\Nc1ccc(Cl)cc1)C(N)=S	TROY NFkB inh 64 | NR2E3 ag conf inactive | VP16 counter inactive
Cc1cc(C)cc(NC(=O)CCc2nc3sc4c(c3c(=O)[nH]2)CCCC4)c1	NR2E3 ag-1 84 | NR2E3 ag conf 96 | VP16 counter inactive
Cc1cccnc1CN1CCN(C(=O)c2cc(COc3ccc4ncccc4c3)on2)CC1	NR2E3 ag-1 78 | NR2E3 ag conf 99 | VP16 counter 88
CCC1Sc2ccc(S(=O)(=O)Nc3ccc(OC)cc3)cc2NC1=O (stereo not drawn)	none | NR2E3 ag conf inactive | VP16 counter inactive
O=C(Nc1ccc(OC(F)F)cc1)Nc1cccc(C(F)(F)F)c1	none | NR2E3 ag conf inactive | VP16 counter inactive
CC(=O)N1c2ccc(S(=O)(=O)N3CCCC(C(=O)N4CCC(C)CC4)C3)cc2CC1C (stereo not drawn)	none
COc1cc2cc(C(=O)Nc3ccc4c(c3)OCCO4)[nH]c2cc1OC	EBV LMP1 NFkB 45, TROY NFkB inh 77 | NR2E3 ag conf inactive | VP16 counter inactive
COCc1nnc(NC(=O)c2ccc(S(=O)(=O)N3CCCc4ccccc43)cc2)o1	none
Cc1cccnc1Nc1nc(-c2ccccn2)cs1	EBV LMP1 NFkB 51, NR2E3 ag-1 77, HIF activator 182 | NR2E3 ag conf 100 | VP16 counter inactive
Cc1cccc(Oc2sc(C(=O)c3ccccc3)c(N)c2C#N)c1C	none
CC(C)NC(=S)N/N=C/c1cc(Br)ccc1O	NR2E3 ag-1 72 | NR2E3 ag conf inactive | VP16 counter inactive
COc1ccc(Cl)cc1NC(=O)CSc1nc2sccc2c(=O)[nH]1	none
Cc1ccc(S(=O)(=O)Nc2cc(-c3ccccc3)nn2C)cc1	none (no result: EBV LMP1 NFkB)
O=C(C[n+]1ccc2ccccc2c1)c1ccc2ccc3ccccc3c2c1	none (no result: EBV LMP1 NFkB, HIF activator, NR2E3 ag-2)
Cc1nc2ccc(NS(=O)(=O)c3ccc4c(c3)OCCO4)cc2s1	NR2E3 ag-1 94 (no result: TROY NFkB inh) | NR2E3 ag conf 97 | VP16 counter 91
COC(=O)C1=C(C)N(Cc2ccco2)C(=O)N[C@@H]1c1ccco1	none
CCOc1ccccc1CNc1ncnc2ccc(-c3c(C)noc3C)cc12	TROY NFkB inh 62, NR2E3 ag-1 82 (no result: HIF activator) | NR2E3 ag conf 81 | VP16 counter inactive
CC1(C(=O)NS(=O)(=O)c2ccccc2Cl)CCN1C(=O)CCC1CCCC1 (stereo not drawn)	none (no result: EBV LMP1 NFkB, HIF activator, NR2E3 ag-2)
Cc1ccc(S(=O)(=O)Nc2ccc3ccccc3c2[N+](=O)[O-])cc1	none (no result: HIF activator, NR2E3 ag-2)
COc1ccc(-c2c(C(=O)c3ccccc3)[nH]c(N)c2C(N)=O)cc1OC	none (no result: EBV LMP1 NFkB, HIF activator, NR2E3 ag-2)
CCC(O)C1CCN(C(=O)c2cc(COc3ccc4ncccc4c3)on2)CC1 (stereo not drawn)	NR2E3 ag-1 78 | NR2E3 ag conf 96 | VP16 counter 85
O=C(NCc1cccnc1)/C(=C\c1ccc(-c2ccc(Br)cc2)o1)S(=O)(=O)c1ccccc1	EBV LMP1 NFkB 63, TROY NFkB inh 83, NR2E3 ag-1 93 | NR2E3 ag conf inactive | VP16 counter inactive
COCCCC1CCN(C(=O)c2cc(COc3ccc(C)nc3)on2)CC1	none | NR2E3 ag conf inactive | VP16 counter inactive
CCCCC(=O)Nc1ccccc1C(=O)OCC(=O)c1ccc2c(c1)OCCO2	none
CCOc1ccc(S(=O)(=O)N2CCN(C(=O)C3CCC3)CC2)cc1	none
Cc1ccc2c(c1)N(CC(=O)NCCCN1CCCCC1)C(=O)CO2	none
CC(C)C(Sc1nc(-c2ccccc2)cc(-c2ccccc2)c1C#N)C(=O)O (stereo not drawn)	none | NR2E3 ag conf inactive | VP16 counter inactive
S=c1[nH]cnc2scc(-c3ccc(Cl)cc3)c12	TROY NFkB inh 68 (no result: EBV LMP1 NFkB) | NR2E3 ag conf inactive | VP16 counter inactive
Cc1c(C(=O)NCc2ccc(C(C)C)cc2)sc(=O)n1Cc1ccc(S(=O)(=O)N(C)C)cc1	NR2E3 ag-1 74 (no result: EBV LMP1 NFkB, HIF activator, NR2E3 ag-2) | NR2E3 ag conf 87 | VP16 counter 80
O=C(CCNS(=O)(=O)c1ccc(Br)cc1)NCc1ccco1	none
CCCn1c(N2CCC(Cc3ccccc3)CC2)nc2c1c(=O)[nH]c(=O)n2C	none | NR2E3 ag conf inactive | VP16 counter inactive
CCn1nc(C)c(CNC(=O)c2ccc(OC3CCN(Cc4ccccn4)CC3)cc2)c1C	NR2E3 ag-1 79 (no result: NR2E3 ag-2) | NR2E3 ag conf inactive | VP16 counter inactive
O=C1OC[C@H](Cc2ccc3c(c2)OCO3)/C1=C\c1ccc2c(c1)OCO2	none | NR2E3 ag conf inactive | VP16 counter inactive
S=c1[nH]cnc2scc(-c3ccc(Br)cc3)c12	NR2E3 ag-1 81 | NR2E3 ag conf inactive | VP16 counter inactive
Cc1nc(-c2ccccn2)nc(N(C)c2ccccc2)c1Cl	NR2E3 ag-1 105 | NR2E3 ag conf inactive | VP16 counter inactive
Cc1cc(Nc2cccc(Cl)c2)nc(NCc2ccccc2)n1	NR2E3 ag-1 93 | NR2E3 ag conf 96 | VP16 counter 76

Bioassay records as filed in PubChem.
